Among the data in ChEMBL document CHEMBL1914452, “Arene- and quinoline-sulfonamides as novel 5-HT7 receptor ligands” (Bioorg Med Chem, 2011) are Ki and Ratio Ki values, retold here.

The target of assay [1] is 5-hydroxytryptamine receptor 7 (Homo sapiens, UniProt P34969). Description: Displacement of [3H]-5-CT from human 5-HT7 receptor expressed in HEK293 cells after 1 hr by liquid scintillation counting. Format: cell-based. In outline: (§1)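 Competition binding with 7–9 compound concentrations, each run in triplicate. 5-HT1A, 5-HT2A and α1 sites were native. 5-HT6 used [3H]-LSD and 5-HT7 used [3H]-5-CT, both on cloned human receptors stably expressed in HEK293 cells. After incubation, samples were vacuum-filtered through GF/B filters and washed with ice-cold buffer. Bound radioactivity was counted by liquid scintillation.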
5-hydroxytryptamine receptor 7, sequence (P34969 whole entry): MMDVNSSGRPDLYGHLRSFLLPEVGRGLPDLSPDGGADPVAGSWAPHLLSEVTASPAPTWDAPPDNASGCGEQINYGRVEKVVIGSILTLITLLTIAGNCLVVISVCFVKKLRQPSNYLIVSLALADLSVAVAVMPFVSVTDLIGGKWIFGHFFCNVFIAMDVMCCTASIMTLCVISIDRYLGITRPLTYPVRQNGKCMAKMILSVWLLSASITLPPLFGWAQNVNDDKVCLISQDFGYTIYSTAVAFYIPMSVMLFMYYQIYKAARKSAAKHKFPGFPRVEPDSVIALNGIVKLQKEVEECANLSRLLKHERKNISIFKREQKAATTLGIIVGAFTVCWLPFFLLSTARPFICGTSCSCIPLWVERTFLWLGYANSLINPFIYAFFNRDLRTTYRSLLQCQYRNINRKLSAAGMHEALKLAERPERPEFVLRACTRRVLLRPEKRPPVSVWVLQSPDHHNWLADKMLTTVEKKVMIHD
Background: In a radioligand displacement assay an active substance lowers the binding of a labelled ligand.

The target in assay [2] is T1, 5-hydroxytryptamine receptor 1A (Rattus norvegicus, UniProt P19327).
T1 sequence (P19327 whole entry): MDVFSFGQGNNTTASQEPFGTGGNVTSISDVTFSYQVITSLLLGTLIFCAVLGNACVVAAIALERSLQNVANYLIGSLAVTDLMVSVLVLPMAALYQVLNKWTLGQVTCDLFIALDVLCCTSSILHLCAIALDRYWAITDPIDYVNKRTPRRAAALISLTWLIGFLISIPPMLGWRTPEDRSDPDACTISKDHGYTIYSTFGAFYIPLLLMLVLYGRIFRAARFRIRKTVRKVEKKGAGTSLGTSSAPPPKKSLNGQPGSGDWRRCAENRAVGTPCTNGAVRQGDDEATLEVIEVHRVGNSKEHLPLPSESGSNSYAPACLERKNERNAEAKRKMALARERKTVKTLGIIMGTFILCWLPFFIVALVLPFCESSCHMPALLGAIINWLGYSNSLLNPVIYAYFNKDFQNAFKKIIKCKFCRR
Description: Displacement of [3H]-8-OH-DPAT from 5-HT1A receptor in rat hippocampus by liquid scintillation counting. Format: tissue-based. The method in brief:
as §1

Another assay concerns HEK293. Description: Selectivity ratio of Ki for 5-HT1A receptor in rat hippocampus to Ki for human 5-HT7 receptor expressed in HEK293 cells. Format: cell-based.
The target in assay [3] is 5-hydroxytryptamine receptor 6 (Homo sapiens, UniProt P50406). Description: Displacement of [3H]-LSD from human 5-HT6 receptor expressed in HEK293 cells after 1 hr by liquid scintillation counting. The assay is classed as cell-based. In outline: as §1
5-hydroxytryptamine receptor 6, sequence (P50406 whole entry): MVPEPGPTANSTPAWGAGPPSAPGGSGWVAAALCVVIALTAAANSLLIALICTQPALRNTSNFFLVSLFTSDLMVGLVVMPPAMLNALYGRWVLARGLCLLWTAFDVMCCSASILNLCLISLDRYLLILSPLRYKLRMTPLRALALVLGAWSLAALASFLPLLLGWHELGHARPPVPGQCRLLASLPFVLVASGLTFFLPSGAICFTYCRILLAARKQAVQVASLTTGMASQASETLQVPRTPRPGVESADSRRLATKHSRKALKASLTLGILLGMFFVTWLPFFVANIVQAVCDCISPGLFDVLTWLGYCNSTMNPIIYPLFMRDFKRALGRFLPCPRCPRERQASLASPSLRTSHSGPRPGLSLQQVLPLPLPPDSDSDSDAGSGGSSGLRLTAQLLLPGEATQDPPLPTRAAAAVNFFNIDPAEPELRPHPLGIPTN
Assay [4] addresses 5-hydroxytryptamine receptor 2A (Rattus norvegicus, UniProt P14842). Description: Displacement of [3H]-ketanserin from 5-HT2A receptor in rat cortex by liquid scintillation counting. In outline: as §1

5-hydroxytryptamine receptor 2A, sequence (P14842 whole entry): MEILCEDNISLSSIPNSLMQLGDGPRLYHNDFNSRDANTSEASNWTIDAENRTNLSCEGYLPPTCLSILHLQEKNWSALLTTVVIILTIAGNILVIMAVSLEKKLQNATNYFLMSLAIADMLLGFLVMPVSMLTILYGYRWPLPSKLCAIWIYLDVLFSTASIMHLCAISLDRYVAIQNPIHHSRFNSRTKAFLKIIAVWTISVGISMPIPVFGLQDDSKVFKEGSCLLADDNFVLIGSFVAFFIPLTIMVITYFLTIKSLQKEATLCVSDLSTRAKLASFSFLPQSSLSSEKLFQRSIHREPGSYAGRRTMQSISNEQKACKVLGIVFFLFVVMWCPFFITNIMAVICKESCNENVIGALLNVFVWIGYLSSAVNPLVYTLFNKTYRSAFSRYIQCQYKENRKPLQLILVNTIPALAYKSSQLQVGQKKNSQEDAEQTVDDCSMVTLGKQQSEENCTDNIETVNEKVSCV

`CCN(CCCCN1CCN(c2ccccc2OC)CC1)S(=O)(=O)c1ccc2ncccc2c1`: the values for the Ki in assay [1] and in assay [2] were 41 nM and 21 nM, respectively. Also, the Ratio Ki in the assay on HEK293 came out at 0.5.
`CCN(CCCCN1CCN(c2ccccc2OC)CC1)S(=O)(=O)c1cccc2cccnc12`: the Ki in assay [1] amounted to 37 nM; in assay [2], 30 nM. Also, in the assay with HEK293, the Ratio Ki worked out at 0.8.
The like results for `COc1ccccc1N1CCN(CCCCNS(=O)(=O)c2cccc3cccnc23)CC1` were, in that order, 55 nM, 53 nM and 0.9.
The like results for `CCN(CCCCN1CCN(c2ccccc2OC)CC1)S(=O)(=O)c1cnc2ccccc2c1` were, in that order, 38 nM, 9.3 nM and 0.2.
Turning to `CCN(CCCCN1CCC2CCCCC2C1)S(=O)(=O)c1cnc2ccccc2c1` (stereo not given), the Ki in assay [1] stood at 187 nM; in assay [2], 325 nM; in assay [3], 14500 nM; in assay [4] it was 5090 nM. For the same compound, the Ratio Ki in the assay with HEK293 amounted to 1.7.
The like results for `O=S(=O)(NCCCCN1CCc2ccccc2C1)c1cccc2cccnc12` were, in that order, 88 nM, 271 nM, 1460 nM, 4180 nM and 3.
With `NCCCN(CCCN1CCc2ccccc2C1)S(=O)(=O)c1ccccc1`, the affinity in assay [1] corresponds to a Ki of 335 nM.
As for `O=S(=O)(NCCCCN1CCc2sccc2C1)c1cnc2ccccc2c1`, the Ki in assay [1] was determined as 506 nM; in assay [2] it was 986 nM; in assay [3], 17400 nM; in assay [4], 1080 nM. Besides, the Ratio Ki in the assay with HEK293 is 1.9.
In assay [1], `NCCCN(CCCCN1CCc2ccccc2C1)S(=O)(=O)c1ccccc1` displayed a Ki of 235 nM.
Compound `NCCN(CCCN1CCc2ccccc2C1)S(=O)(=O)c1ccccc1` gave a Ki in assay [1] of 267 nM.
Same read-out and setting: in the case of `O=S(=O)(NCCCN1CCc2ccccc2C1)c1ccc2ccccc2c1` it was 80 nM.
Take `O=S(=O)(NCCCCN1CCc2ccccc2C1)c1cnc2ccccc2c1`: the Ki in assay [1] is 228 nM; in assay [2] it was 305 nM; in assay [3], 8640 nM; in assay [4], 590 nM. The Ratio Ki in the assay with HEK293 worked out at 1.3.
In assay [1], `O=S(=O)(NCCCCN1CCc2ccccc2C1)c1cccc2ccccc12` returned a Ki of 296 nM. That is a sub-micromolar value.
As for `CCN(CCCN1CCN(c2ccccc2OC)CC1)S(=O)(=O)c1ccc(C)cc1`, in assay [1], the Ki worked out at 19 nM.
In assay [1], `O=S(=O)(NCCN1CCc2ccccc2C1)c1ccc2ccccc2c1` registered a Ki of 78 nM.
As to `COc1ccccc1N1CCN(CCCCNS(=O)(=O)c2ccc3ncccc3c2)CC1`, the Ki in assay [1] came out at 132 nM; in assay [2], 40 nM. Also, in the assay with HEK293, the Ratio Ki amounted to 0.3.
As to `O=S(=O)(NCCCN1CCC2CCCCC2C1)c1ccc2ncccc2c1` (stereo not given), the values for the Ki in assay [1] and in assay [2] were 1420 nM and 4310 nM, respectively. For the same compound, the Ratio Ki with HEK293 was 3.
In the case of `COc1ccccc1N1CCN(CCCNS(=O)(=O)c2cccc3cccnc23)CC1`, the Ki came out at 90 nM in assay [1], 37 nM in assay [2], 1640 nM in assay [3] and 2160 nM in assay [4]. Moreover, the Ratio Ki in the assay with HEK293 worked out at 0.4.
As to `NCCCN(CCN1CCc2ccccc2C1)S(=O)(=O)c1ccccc1`, the Ki in assay [1] came out at 3010 nM.
Take `COc1ccccc1N1CCN(CCCNS(=O)(=O)c2ccc3ncccc3c2)CC1`: the Ki in assay [1] was 156 nM; in assay [2], 18 nM; in assay [3] it was 2840 nM; in assay [4], 825 nM. The Ratio Ki with HEK293 turned out to be 0.1.
Consider `O=S(=O)(NCCCCN1CCc2ccccc2C1)c1ccc2ccccc2c1`, for which the affinity in assay [1], expressed as Ki, was 64 nM.
`COc1cccc2c1CCN(CCCNS(=O)(=O)c1cccc3ccccc13)C2`: in assay [1], the Ki was 360 nM. This Ki lies about 5.6-fold higher than the previous one.
Regarding `CCN(CCCN1CCN(c2ccccc2OC)CC1)S(=O)(=O)c1ccc2ncccc2c1`, the Ki in assay [1] stood at 29 nM; in assay [2] it was 25 nM; in assay [3], 1920 nM; in assay [4] it was 1320 nM. In the assay with HEK293, the Ratio Ki stood at 0.9.
The matching figures for `O=S(=O)(NCCCCN1CCc2ccccc2C1)c1ccc2ncccc2c1`: 224 nM, 233 nM, 8250 nM, 1520 nM and 1.
The like results for `O=S(=O)(NCCCCN1CCc2sccc2C1)c1ccc2cccnc2c1` were, in that order, 334 nM, 483 nM, 17500 nM, 2650 nM and 1.4.
Consider `O=S(=O)(NCCCCN1CCC2CCCCC2C1)c1cnc2ccccc2c1` (stereo not given), for which the results for the Ki in assay [1] and in assay [2] were 995 nM and 1450 nM, respectively. The Ratio Ki with HEK293 was 1.5.
The like results for `COc1ccccc1N1CCN(CCCCNS(=O)(=O)c2cnc3ccccc3c2)CC1` were, in that order, 79 nM, 3.7 nM and 0.05.
For the compound `O=S(=O)(NCCN1CCc2ccccc2C1)c1ccccc1`, in assay [1], the affinity corresponds to a Ki of 773 nM.
As to `O=S(=O)(NCCCCN1CCc2ccccc2C1)c1ccccc1`, in assay [1], the affinity corresponds to a Ki of 94 nM. This Ki lies about 8.2-fold lower than the previous one.
As to `O=S(=O)(NCCCCN1CCC2CCCCC2C1)c1cccc2cccnc12` (stereo not given), the Ki in assay [1] was 1260 nM; in assay [2], 3570 nM. Further, the Ratio Ki with HEK293 was found to be 2.8.
`O=S(=O)(NCCCN1CCc2ccccc2C1)c1ccccc1` displayed a Ki in assay [1] of 270 nM. This lies in the sub-micromolar range.

The term Ki denotes a dissociation constant, usually derived from enzyme kinetics or from competition with a known ligand. Read a high Ki as lower affinity.
